Measurements reported in ChEMBL document CHEMBL1134640, “A novel series of highly potent benzimidazole-based microsomal triglyceride transfer protein inhibitors” (J Med Chem, 2001).

Assays:
[1] = PlasmaTC lowering was determined in standard-diet-fed cynomolgus monkeys after 16h of postdosing at 10 mg/kg; format: functional, Cercopithecidae
Procedure, shortened: (§1)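 Cynomolgus monkeys on standard diet received oral dosing once daily for 7 days. Plasma TC was measured 16 h postdosing. Values are percent lowering at a stated dose (mg/kg), or ED50, the dose producing 50% TC lowering.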

[2] = PlasmaTC lowering was determined in standard-diet-fed cynomolgus monkeys after 16h of postdosing at 5 mg/kg; format: functional, Cercopithecidae; procedure, shortened: as §1
[3] = molecular target: T1, Microsomal triglyceride transfer protein large subunit (Homo sapiens, UniProt P55157); test: (§2) In vitro inhibition of human microsomal triglyceride transfer protein in HepG2 cells using apoB secretion assay; format: functional, cell-based
T1 sequence (P55157 whole entry): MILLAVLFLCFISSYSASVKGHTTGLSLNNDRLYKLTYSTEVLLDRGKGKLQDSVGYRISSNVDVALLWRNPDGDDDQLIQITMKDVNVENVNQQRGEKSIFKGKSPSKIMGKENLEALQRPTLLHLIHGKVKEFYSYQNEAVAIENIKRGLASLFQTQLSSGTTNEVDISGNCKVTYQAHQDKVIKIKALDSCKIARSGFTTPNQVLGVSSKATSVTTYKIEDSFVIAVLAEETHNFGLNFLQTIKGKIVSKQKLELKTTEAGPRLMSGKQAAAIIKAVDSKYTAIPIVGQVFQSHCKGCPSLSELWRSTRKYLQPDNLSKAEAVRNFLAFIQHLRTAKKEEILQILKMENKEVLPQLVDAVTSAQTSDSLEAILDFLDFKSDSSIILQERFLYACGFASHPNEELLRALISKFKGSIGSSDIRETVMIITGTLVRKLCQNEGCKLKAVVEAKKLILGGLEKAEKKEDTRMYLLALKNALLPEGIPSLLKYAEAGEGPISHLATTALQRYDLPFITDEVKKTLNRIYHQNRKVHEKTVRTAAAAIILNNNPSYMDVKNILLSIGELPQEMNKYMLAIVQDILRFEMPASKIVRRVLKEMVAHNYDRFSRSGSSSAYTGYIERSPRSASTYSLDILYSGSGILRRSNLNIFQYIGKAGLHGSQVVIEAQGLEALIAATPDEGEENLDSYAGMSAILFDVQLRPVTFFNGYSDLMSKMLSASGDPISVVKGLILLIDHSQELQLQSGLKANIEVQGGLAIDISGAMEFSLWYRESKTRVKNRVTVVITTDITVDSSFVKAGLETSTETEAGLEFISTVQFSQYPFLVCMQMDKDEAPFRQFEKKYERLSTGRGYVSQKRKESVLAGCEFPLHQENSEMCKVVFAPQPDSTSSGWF

[4] = Dose required for 50% lowering of plasma TC in standard-diet-fed golden Syrian hamsters 16h postdosing; format: functional
Procedure, shortened: (§3)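 Golden Syrian hamsters on standard diet were dosed orally once daily for 3 days. Plasma total cholesterol was measured 16 h after dosing. Values are percent TC lowering at a given dose (mg/kg), or ED50, the dose giving 50% plasma TC lowering.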

[5] = PlasmaTC lowering was determined in standard-diet-fed cynomolgus monkeys after 16h of postdosing at 1.25 mg/kg; format: functional, Cercopithecidae; procedure, shortened: as §1
[6] = Dose required for 50% lowering of plasma TC in standard-diet-fed cynomolgus monkeys; format: functional; conditions: Cercopithecidae; procedure, shortened: as §1
[7] = molecular target: T1, Microsomal triglyceride transfer protein large subunit; test: In vitro inhibition of human microsomal triglyceride transfer protein using triglyceride transfer assay
[8] = PlasmaTC lowering was determined in standard-diet-fed cynomolgus monkeys after 16h of postdosing at 2.5 mg/kg; format: functional, Cercopithecidae; procedure, shortened: as §1
[9] = molecular target: T1, Microsomal triglyceride transfer protein large subunit; test: In vitro inhibition of human Microsomal Triglyceride Transfer Protein, (triglyceride transfer assay)
[10] = PlasmaTC lowering was determined in standard-diet-fed cynomolgus monkeys after 16h of postdosing of at 2.5 mg/kg; format: functional, Cercopithecidae; procedure, shortened: as §1
[11] = Dose required for 50% lowering of plasma TC in standard-diet-fed golden Syrian hamsters 16h postdosing.; format: functional; procedure, shortened: as §3
[12] = molecular target: T1, Microsomal triglyceride transfer protein large subunit; test: as §2; format: cell-based
[13] = PlasmaTC lowering was determined in standard-diet-fed cynomolgus monkeys after 16h of postdosing of at 1.25 mg/kg; format: functional, Cercopithecidae; procedure, shortened: as §1
[14] = PlasmaTC lowering was determined in standard-diet-fed cynomolgus monkeys after 16h of postdosing of at 5 mg/kg; format: functional, Cercopithecidae; procedure, shortened: as §1
[15] = PlasmaTC lowering was determined in standard-diet-fed cynomolgus monkeys after 16h of postdosing of at 0.1 mg/kg; format: functional, Cercopithecidae; procedure, shortened: as §1
[16] = Dose required for 50% lowering of plasma TC in standard-diet-fed cynomolgus monkeys 16h postdosing.; format: functional; conditions: Cercopithecidae; procedure, shortened: as §1
[17] = PlasmaTC lowering was determined in standard-diet-fed cynomolgus monkeys after 16h of postdosing of at 1 mg/kg; format: functional, Cercopithecidae; procedure, shortened: as §1
[18] = PlasmaTC lowering was determined in standard-diet-fed cynomolgus monkeys after 16h of postdosing of at 0.3 mg/kg; format: functional, Cercopithecidae; procedure, shortened: as §1
[19] = system: Mesocricetus auratus; test: 50% lowering of plasma TC in standard-diet-fed golden Syrian hamsters 16h postdosing. 15 mg/kg required for
[20] = ED50 represents dose required for 50% lowering of plasma TC in standard-diet-fed golden Syrian hamsters 16h postdosing.; conditions: Mesocricetus auratus
[21] = molecular target: T1, Microsomal triglyceride transfer protein large subunit; test: In vitro inhibition of human Microsomal Triglyceride Transfer Protein (triglyceride transfer assay)
[22] = system: Mesocricetus auratus; test: PlasmaTC lowering was determined in standard-diet-fed after 16h of postdosing of at 15 mg/kg in golden Syrian hamsters
[23] = TC lowering at dose was measured as % lowering of plasma TC in standard-diet-fed cynomolgus monkeys 16h postdosing.; format: functional, Cercopithecidae; procedure, shortened: as §1
[24] = system: Mesocricetus auratus; test: TC lowering at 8 mg/kg was measured as % lowering of plasma TC in standard-diet-fed golden Syrian hamsters 16h postdosing.

O=C(NC1CCN(CCCCC2(C(=O)NCC(F)(F)F)c3ccccc3-c3ccccc32)CC1)c1ccccc1-c1ccc(C(F)(F)F)cc1 [LOMITAPIDE]
TC lowering [1]: -88%
TC lowering [2]: -74%
IC50 [3]: 0.8 nM
ED50 [4]: 2.3 mg/kg
TC lowering [5]: -35%
ED50 [6]: 2 mg/kg
IC50 [7]: 8 nM
TC lowering [8]: -65%

Cc1ccc2c(ncn2CCCCC2(C(=O)NCC(F)(F)F)c3ccccc3-c3ccccc32)c1NC(=O)c1ccccc1-c1ccc(C(F)(F)F)cc1
IC50 [9]: 1 nM
TC lowering [10]: -68%
ED50 [11]: 3.8 mg/kg
IC50 [12]: 0.02 nM

Cc1nc2c(NC(=O)c3ccccc3-c3ccc(C(F)(F)F)cc3)cccc2n1CCCCC1(C(=O)NCC(F)(F)F)c2ccccc2-c2ccccc21
IC50 [9]: 1 nM
TC lowering [13]: -51%
ED50 [11]: 2.5 mg/kg
TC lowering [14]: -80%
IC50 [12]: 0.15 nM

Cc1ccc2c(nc(C)n2CCCCC2(C(=O)NCC(F)(F)F)c3ccccc3-c3ccccc32)c1NC(=O)c1ccccc1-c1ccc(C(F)(F)F)cc1
IC50 [9]: 1 nM
TC lowering [15]: -28%
ED50 [16]: 0.38 mg/kg
TC lowering [17]: -76%
TC lowering [18]: -43%
TC lowering [13]: -83%
ED50 [11]: 0.28 mg/kg
IC50 [12]: 0.03 nM

CCCc1nc2c(NC(=O)c3ccccc3-c3ccc(C(F)(F)F)cc3)cccc2n1CCCCC1(C(=O)NCC(F)(F)F)c2ccccc2-c2ccccc21
IC50 [9]: 2 nM
TC lowering [19]: -44%

O=C(Nc1cccc2c1ncn2CCCCC1(C(=O)NCC(F)(F)F)c2ccccc2-c2ccccc21)c1ccccc1-c1ccc(C(F)(F)F)cc1
TC lowering [10]: -19%
TC lowering [14]: -52%
ED50 [20]: 12 mg/kg
IC50 [21]: 5 nM
IC50 [12]: 0.24 nM

O=C(Nc1cccc2c1ncn2CCCC1(C(=O)NCC(F)(F)F)c2ccccc2-c2ccccc21)c1ccccc1-c1ccc(C(F)(F)F)cc1
IC50 [9]: 10 nM
TC lowering [22]: -11%

CC(C)c1nc2c(NC(=O)c3ccccc3-c3ccc(C(F)(F)F)cc3)cccc2n1CCCCC1(C(=O)NCC(F)(F)F)c2ccccc2-c2ccccc21
IC50 [9]: 4 nM
TC lowering [23]: -39%
TC lowering [24]: -60%
IC50 [12]: 0.06 nM
